Results: ChEMBL document CHEMBL4229376, “Optimization of the pharmacokinetic properties of potent anti-trypanosomal triazine derivatives” (Eur J Med Chem, 2018)
Active and inactive are the calls of the source. The calls are words filed in the database; no cut-off is given here.

Experiments:
[1] = tested on: Trypanosoma brucei brucei; assay: Antitrypanosomal activity against suramin-sensitive Trypanosoma brucei brucei Squib 427 after 72 hrs by resazurin dye-based fluorimetric analysis; format: functional, organism-based; conditions: Squib 427, 72 h
Leishmania infantum = assay: Antileishmanial activity against Leishmania infantum MHOM/MA (BE)/67 amastigotes infected in primary peritoneal mouse macrophages after 120 hrs by giemsa staining-based microscopic analysis; format: functional, organism-based; conditions: MHOM/MA (BE)/67, 120 h
[2] = Drug metabolism in mouse liver microsomes assessed as CYP450 mediated compound […] by measuring parent compound remaining at 5 uM after 30 mins in presence of NADPH by UPLC/MS/ESI analysis; format: ADME; conditions: read-out: Stability
[3] = Drug metabolism in mouse liver microsomes assessed as UGT mediated compound […] by measuring parent compound remaining at 5 uM after 15 mins in presence of UDPGA by UPLC/MS/ESI analysis; format: ADME; conditions: 0.25 h
Outline: (§1)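 Metabolic stability was run with mouse liver microsomal fraction (S9) and read as percent parent compound remaining over incubation time. Diclofenac served as the reference compound.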

[4] = Drug metabolism in mouse liver microsomes assessed as UGT mediated compound […] by measuring parent compound remaining at 5 uM after 30 mins in presence of UDPGA by UPLC/MS/ESI analysis; format: ADME; conditions: 0.5 h; outline: as §1
[5] = Drug metabolism in mouse liver microsomes assessed as UGT mediated compound […] by measuring parent compound remaining at 5 uM after 60 mins in presence of UDPGA by UPLC/MS/ESI analysis; format: ADME; conditions: 1 h; outline: as §1
[6] = Drug metabolism in human liver microsomes assessed as CYP450 mediated compound […] by measuring parent compound remaining at 5 uM after 15 mins in presence of NADPH by UPLC/MS/ESI analysis; format: ADME; conditions: read-out: Stability
[7] = Drug metabolism in human liver microsomes assessed as UGT mediated compound […] by measuring parent compound remaining at 5 uM after 15 mins in presence of UDPGA by UPLC/MS/ESI analysis; format: ADME; conditions: read-out: Stability
[8] = tested on: Trypanosoma brucei brucei; assay: Antitrypanosomal activity against Trypanosoma brucei brucei Squib 427 infected in Swiss mouse assessed as mouse survival at 25 mg/kg, po bid for 5 days and measured on day 14 post infection; format: functional, organism-based
Outline: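 Acute T. b. brucei mouse infection model. Dosing was PO or IP at 10–50 mg/kg, once (SID) or twice (BID) daily for 5 days after infection, with 3 mice per group. […] Read-outs were mean survival time and survivors on day 14 post infection.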

[9] = tested on: Trypanosoma brucei brucei; assay: Antitrypanosomal activity against Trypanosoma brucei brucei Squib 427 infected in Swiss mouse assessed as mean survival days at 50 mg/kg, po administered as single dose for 5 days; format: functional
Outline: (§2)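 Acute mouse infection model with T. b. brucei. Dosing ran for 5 days after infection, orally or intraperitoneally, once or twice daily. Groups were 3 mice each, with vehicle-treated infected controls. The read-out was mean survival time in days, plus the number of survivors on day 14 post-infection.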

[10] = tested on: Trypanosoma brucei brucei; assay: Antitrypanosomal activity against Trypanosoma brucei brucei Squib 427 infected in Swiss mouse assessed as mean survival days at 25 mg/kg, po bid for 5 days; format: functional; outline: as §2
[11] = Drug metabolism in human plasma assessed as parent compound remaining after 30 mins by UPLC/MS/ESI analysis; format: ADME, cell-free; conditions: read-out: Stability
[12] = Drug metabolism in human plasma assessed as parent compound remaining after 1440 mins by UPLC/MS/ESI analysis; format: ADME, cell-free; conditions: read-out: Stability
Outline: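 Compound incubated in human plasma for 24 h at 37 °C, and the fraction of parent compound remaining was determined.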

[13] = Protein binding in mouse plasma at 2 uM after 6 hrs by equilibrium dialysis and LC-MS analysis; format: ADME, cell-free; conditions: read-out: PPB (converted)
[14] = Drug level in Swiss mouse blood infected with Trypanosoma brucei brucei Squib 427 at 50 mg/kg, po bid for 5 days measured after 0.5 hrs after last dose by UPLC/MS/ESI analysis; format: ADME, organism-based; conditions: whole blood, read-out: Drug uptake
[15] = Drug level in Swiss mouse blood infected with Trypanosoma brucei brucei Squib 427 at 50 mg/kg, po bid for 5 days measured after 1 hr after last dose by UPLC/MS/ESI analysis; format: ADME, organism-based; conditions: whole blood, read-out: Drug uptake
[16] = Drug level in Swiss mouse blood infected with Trypanosoma brucei brucei Squib 427 at 50 mg/kg, po bid for 5 days measured after 4 hrs after last dose by UPLC/MS/ESI analysis; format: ADME, organism-based; conditions: whole blood, read-out: Drug uptake
[17] = Drug level in Swiss mouse blood infected with Trypanosoma brucei brucei Squib 427 at 25 mg/kg, po bid for 5 days measured after 4 hrs after last dose by UPLC/MS/ESI analysis; format: ADME, organism-based; conditions: whole blood, read-out: Drug uptake
[18] = Drug uptake in Swiss mouse blood at 50 mg/kg, po administered as single dose after 4 hrs by UPLC/MS/ESI analysis; format: ADME, organism-based; conditions: whole blood, read-out: Drug uptake
Outline: (§3)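 Mice were given the compound orally as a single dose of either 25 or 50 mg/kg, one group per dose. Plasma concentrations were followed over time up to 24 h, and the pharmacokinetic parameters were derived from the concentration-time profile.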

[19] = Drug uptake in Swiss mouse blood at 50 mg/kg, po administered as single dose after 24 hrs by UPLC/MS/ESI analysis; format: ADME, organism-based; conditions: whole blood, read-out: Drug uptake; outline: as §3
[20] = Drug uptake in Swiss mouse blood at 25 mg/kg, po administered as single dose after 0.5 hrs by UPLC/MS/ESI analysis; format: ADME, organism-based; conditions: whole blood, read-out: Drug uptake; outline: as §3
[21] = Drug uptake in Swiss mouse blood at 25 mg/kg, po administered as single dose after 1 hr by UPLC/MS/ESI analysis; format: ADME, organism-based; conditions: whole blood, read-out: Drug uptake; outline: as §3
[22] = Drug uptake in Swiss mouse blood at 25 mg/kg, po administered as single dose after 2 hrs by UPLC/MS/ESI analysis; format: ADME, organism-based; conditions: whole blood, read-out: Drug uptake; outline: as §3
[23] = Drug uptake in Swiss mouse blood at 25 mg/kg, po administered as single dose after 4 hrs by UPLC/MS/ESI analysis; format: ADME, organism-based; conditions: whole blood, read-out: Drug uptake; outline: as §3
[24] = Cmax in Swiss mouse infected with Trypanosoma brucei brucei Squib 427 at 50 mg/kg, po bid for 5 days after 24 hrs by UPLC/MS/ESI analysis; format: ADME, organism-based; design: dose 50 mg/kg, route oral; conditions: in vivo
[25] = AUC (0 to >4 hrs) in Swiss mouse infected with Trypanosoma brucei brucei Squib 427 at 50 mg/kg, po bid for 5 days by UPLC/MS/ESI analysis; format: ADME, organism-based; conditions: in vivo
[26] = Cmax in Swiss mouse infected with Trypanosoma brucei brucei Squib 427 at 25 mg/kg, po administered as single dose after 24 hrs by UPLC/MS/ESI analysis; format: ADME, organism-based; design: dose 25 mg/kg, route oral; conditions: in vivo
[27] = AUC (0 to >4 hrs) in Swiss mouse at 25 mg/kg, po administered as single dose by UPLC/MS/ESI analysis; format: ADME, organism-based; conditions: in vivo
Outline: (§4)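 Mice in groups received one oral dose of 25 or 50 mg/kg. Plasma concentrations were followed over time up to 24 h, and PK parameters including T1/2 were derived from the concentration–time profile.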

[28] = Clearance in Swiss mouse at 25 mg/kg, po administered as single dose after 24 hrs by UPLC/MS/ESI analysis; format: ADME, organism-based; conditions: in vivo; outline: as §4
[29] = Ratio of Cmax in Swiss mouse at 50 mg/kg, po administered as single dose after 24 hrs by LC-MS analysis to IC50 for antitrypanosomal activity against suramin-sensitive Trypanosoma brucei brucei Squib 427 after 72 hrs by resazurin dye-based fluorimetric analysis; format: ADME, organism-based; conditions: in vivo
[30] = Protein binding in mouse plasma assessed as drug recovery at 2 uM after 6 hrs by equilibrium dialysis and LC-MS analysis; format: ADME, cell-free; conditions: read-out: Drug recovery
[31] = Protein binding in 10% FBS in Trypanosoma brucei culture medium at 10 uM after 6 hrs by equilibrium dialysis and LC-MS analysis; format: ADME, cell-free, Bos taurus, Serum; conditions: cattle, read-out: PB

## Nc1nc(Nc2ccc(F)cc2)nc(Oc2ccc(F)cc2)n1
[1]
  IC50: 600 nM
Leishmania infantum
  IC50: > 64000 nM
[2]
  remaining at 0.5 h, 5 µM: 80%
[3]
  Stability: 97%
[4]
  Stability: 103%
[5]
  Stability: 101%
[6]
  remaining at 0.25 h, 5 µM: 93%
[7]
  remaining at 0.25 h, 5 µM: 107%
[8]
  Activity: inactive
[9]
  MST: 7 days
[10]
  MST: 6 days
[11]
  remaining at 0.5 h: 91%
[12]
  remaining at 24 h: 87%
[13]
  fraction unbound at 6 h, 2 µM: 0.04
[14]
  concentration at 0.5 h: 2870 ng/mL
[15]
  concentration at 1 h: 3800 ng/mL
[16]
  concentration at 4 h: 800 ng/mL
[17]
  concentration at 4 h: 204 ng/mL
[18]
  concentration at 4 h: 2030 ng/mL
[19]
  concentration at 24 h: 150 ng/mL
[20]
  concentration at 0.5 h: 842 ng/mL
[21]
  concentration at 1 h: 1180 ng/mL
[22]
  concentration at 2 h: 1320 ng/mL
[23]
  concentration at 4 h: 929 ng/mL
[24]
  Cmax: 3830 ng/mL
[25]
  AUC: 9350 ng·h/mL
[26]
  Cmax: 2690 ng/mL
[27]
  AUC at 4 h: 13800 ng·h/mL
[28]
  CL/F: 70.1 mL/min
[29]
  Ratio: 10
[30]
  recovery at 6 h, 2 µM: 90.2%
[31]
  fraction unbound at 6 h, 10 µM: 0.498
